In assay [1] the target is T1, Galectin-1 (Homo sapiens, UniProt P09382). The assay is described as follows: Binding affinity to Galectin-1 in human Jurkat E6-1 cells surface glycans assessed as attenuation of agglutination at 20 uM by morphometric analysis. Format: cell-based. In short, it runs like this: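 Jurkat E6.1 cells (2 × 10^6 per 200 μL RPMI 1640) agglutinated with 1 μM gal-1 and incubated at 22 °C in medium alone or with 20 μM compound. Agglutination imaged by inverted phase microscopy, then digitally quantified by pixel-based morphometric analysis.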
T1 sequence (P09382 whole entry): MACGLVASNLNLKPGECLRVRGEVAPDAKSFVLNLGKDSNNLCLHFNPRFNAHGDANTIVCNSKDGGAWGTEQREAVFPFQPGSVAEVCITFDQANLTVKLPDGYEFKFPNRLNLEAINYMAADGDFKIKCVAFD

The test system of a further assay is SK-HEP1. Description: Cytotoxicity against human SKHEP1 cells assessed as cell viability by MTT assay. Type of assay: functional, cell-based. In short, it runs like this:
(§1)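 Cells grown as monolayers in RPMI with 10% FCS and 2 mM glutamine at 37 °C, 5% CO2, seeded at 2 × 10^3 cells/well. Then 72 h drug exposure and 48 h wash-out, followed by 0.4 mg/mL MTT for 4 h at 37 °C. Formazan dissolved in DMSO, absorbance read at 560 nm, and IC50 determined per cell line.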

In a further assay the test system is DU-145. The assay is described as follows: Cytotoxicity against human DU145 cells assessed as cell viability by MTT assay. Format: functional, cell-based. In short, it runs like this: as §1
(Tetrazolium assays rely on reduction of a dye to a coloured formazan, in cell work by metabolically active cells.)

The test system of another assay is HEp-2. Description: Cytotoxicity against human Hep2 cells assessed as cell viability by MTT assay. Type of assay: functional, cell-based. Summed up:
as §1

For assay [2], the system named is COLO 205. Description: Cytotoxicity against human COLO205-R cells assessed as cell viability by MTT assay. Format: functional, cell-based. In short, it runs like this: as §1
The subject of assay [3] is COLO 205. Description: Cytotoxicity against human COLO205-S cells assessed as cell viability by MTT assay. Format: functional, cell-based. In short, it runs like this:
as §1

Another assay deals with HT-29. Description: Cytotoxicity against human HT-29 cells assessed as cell viability by MTT assay. Type of assay: functional, cell-based. Summed up: as §1
The subject of a further assay is SQ20B. Description: Cytotoxicity against human SQ20B cells assessed as cell viability by MTT assay. Format: functional, cell-based. Summed up:
as §1

The target in assay [4] is T1, Galectin-1. The assay is described as follows: Binding affinity to human [15N]-labelled Galectin-1 at 60 uM by heteronuclear NMR spectroscopy analysis. Summed up:
(§2)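 Uniformly 15N-labeled recombinant human gal-1 was expressed in E. coli BL21(DE3) and dissolved at 1 mg/mL in 20 mM potassium phosphate, pH 7.0, 50 μM EDTA, 95% H2O/5% D2O. Compound was titrated and followed by 1H-15N HSQC, reading resonance broadening and intensity changes. Averaged intensity change was plotted against free ligand, with bound ligand estimated from total gal-1 monomer (60 μM).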

For assay [5], the target named is T1, Galectin-1. Description: Binding affinity to human [15N]-labelled Galectin-1 by heteronuclear NMR spectroscopy analysis. In short, it runs like this:
as §2

Assay [6] deals with T1, Galectin-1. The assay is described as follows: Inhibition of lactose binding to human [15N]-labelled Galectin-1 at molar ratio of 1:5 Gal1:compound by heteronuclear NMR spectroscopy analysis.
Assay [7] addresses T1, Galectin-1. The assay is described as follows: Inhibition of FITC-conjugated human Galectin-1binding to CD4+ cell surface glycans of gal1 -/- mouse after 30 mins by flow cytometry. Summed up: (§3)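 Splenocytes from gal-1−/− mice, with RBCs lysed in ACK for 5 min on ice. Cells stained with lineage antibodies for 40 min on ice, then given FITC-gal-1 (0.1 or 0.2 μM; FITC:protein labeling ratio 10:1) with or without compound for 30 min on ice. Binding read by multiparameter flow cytometry gated on CD4+, CD8+ and CD31+ cells.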
For orientation: In flow cytometry, cells or beads pass a laser one at a time.

The target of assay [8] is T1, Galectin-1. The assay is described as follows: Inhibition of FITC-conjugated human Galectin-1binding to CD8+ cell surface glycans of gal1 -/- mouse after 30 mins by flow cytometry. Summed up: as §3
For assay [9], the target named is T1, Galectin-1. Description: Inhibition of FITC-conjugated human Galectin-1binding to CD31+ endothelial cell surface glycans of gal1 -/- mouse after 30 mins by flow cytometry. Summed up: as §3
The target in assay [10] is T1, Galectin-1. Description: Inhibition of FITC-conjugated human Galectin-1binding to CD4+ cell surface glycans of gal1 -/- mouse at 20 uM after 30 mins by flow cytometry. In short, it runs like this: as §3
Assay [11] has as its target T1, Galectin-1. Description: Inhibition of FITC-conjugated human Galectin-1binding to CD8+ cell surface glycans of gal1 -/- mouse at 20 uM after 30 mins by flow cytometry. In short, it runs like this:
as §3

Assay [12] addresses T1, Galectin-1. Description: Inhibition of FITC-conjugated human Galectin-1binding to CD4+ cell surface glycans of gal1 -/- mouse at 100 uM after 30 mins by flow cytometry. Summed up: as §3
Assay [13] addresses T1, Galectin-1. The assay is described as follows: Inhibition of FITC-conjugated human Galectin-1binding to CD8+ cell surface glycans of gal1 -/- mouse at 100 uM after 30 mins by flow cytometry. Summed up: as §3
The target of assay [14] is T1, Galectin-1. Description: Inhibition of FITC-conjugated human Galectin-1binding to CD31+ endothelial cell surface glycans of gal1 -/- mouse at 20 uM after 30 mins by flow cytometry. Summed up: as §3
Assay [15] deals with T1, Galectin-1. Description: Inhibition of FITC-conjugated human Galectin-1binding to CD31+ endothelial cell surface glycans of gal1 -/- mouse at 100 uM after 30 mins by flow cytometry. In short, it runs like this:
as §3

The source made the active and inactive calls. The rule behind the calls is not given here.

Turning to `CN(C)CCNC(=O)COc1c2cccc1Cc1cccc(c1OCC(=O)NCCN(C)C)Cc1cccc(c1OCC(=O)NCCN(C)C)Cc1cccc(c1OCC(=O)NCCN(C)C)C2` [OTX-008], the Activity on Galectin-1 [1] was 80%; in the assay on SK-HEP1 it was “Dose-dependent effect”; in the assay with DU-145, “Dose-dependent effect”; with HEp-2, “Dose-dependent effect”; with COLO 205 [2], “Dose-dependent effect”; with COLO 205 [3], “Dose-dependent effect”. The Activity result was “Dose-dependent effect” with HT-29, “Dose-dependent effect” in the assay on SQ20B and 50% on Galectin-1 [4]. This compound also yielded an equilibrium dissociation constant (Kd) at Galectin-1 [5] of 30 µM. Also, on Galectin-1 [6], the inhibition entry is “Active”. Moreover, the inhibition result was “Dose-dependent effect” on Galectin-1 [7]; “Dose-dependent effect” on Galectin-1 [8]; “Dose-dependent effect” at Galectin-1 [9]; 80% at Galectin-1 [10]; 80% at Galectin-1 [11]; 100% on Galectin-1 [12]. Besides, the inhibition was 100% on Galectin-1 [13], 50% at Galectin-1 [14] and 70% at Galectin-1 [15].

The Kd is a measure of binding affinity in units of concentration. One may read the inhibition as the percentage by which the read-out fell short of the control.

These data come from ChEMBL document CHEMBL2086291, “Antitumor agent calixarene 0118 targets human galectin-1 as an allosteric inhibitor of carbohydrate binding” (J Med Chem, 2012).
